According to ChEMBL document CHEMBL1132222, “Lamellarin alpha 20-sulfate, an inhibitor of HIV-1 integrase active against HIV-1 virus in cell culture” (J Med Chem, 1999):
Several values for one entry are separate records, joined by “and”; a condition that tells them apart may be missing. Identical values can stand only once. Activity calls are given as the source filed them. No cut-off for these calls is given here.

Experiments:
[1] = target: Human immunodeficiency virus type 1 integrase (Human immunodeficiency virus 1, UniProt Q7ZJM1); experiment: Inhibitory activity against integrase as yield of terminal cleavage products
Human immunodeficiency virus type 1 integrase, sequence (Q7ZJM1 whole entry): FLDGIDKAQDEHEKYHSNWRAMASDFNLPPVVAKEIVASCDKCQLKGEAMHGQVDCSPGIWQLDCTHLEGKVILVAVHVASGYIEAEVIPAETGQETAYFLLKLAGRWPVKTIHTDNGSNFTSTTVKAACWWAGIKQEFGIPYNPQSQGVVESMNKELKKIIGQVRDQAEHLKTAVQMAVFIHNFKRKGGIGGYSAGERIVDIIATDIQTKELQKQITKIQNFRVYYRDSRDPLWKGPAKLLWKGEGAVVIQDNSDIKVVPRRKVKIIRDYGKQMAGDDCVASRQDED
Procedure, shortened: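 Purified HIV-1 integrase incubated with an end-labeled substrate oligonucleotide across a compound titration. Products separated by electrophoresis and visualized by autoradiography; terminal cleavage product quantitated relative to positive control without inhibitor.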

[2] = tested on: Molluscum contagiosum virus; experiment: The relaxation activity of MCV topoisomerase was assayed at 500 electrophoresis; No Inhibition; type: functional, organism-based
Procedure, shortened: (§1)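 Type 1B topoisomerase of molluscum contagiosum virus; relaxation of supercoiled plasmid DNA monitored by mobility shift on agarose gel electrophoresis.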

[3] = The compound was tested for toxicity using MTT cytotoxicity assay in Hela cell culture, activity expressed as LD50 value.; type: cell-based; details: human, HeLa cells; read-out: LD50 (the source's name)
Procedure, shortened: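 HeLa cells in culture exposed to a range of compound concentrations; viability read out with MTT dye; LD50 derived from the concentration series.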

[4] = tested on: Molluscum contagiosum virus; experiment: The relaxation activity of MCV topoisomerase was assayed at 100 electrophoresis; No Inhibition; type: functional, organism-based
Procedure, shortened: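 Counterscreen against the type 1B topoisomerase of molluscum contagiosum virus (MCV). Relaxation of supercoiled plasmid DNA was followed by the change in its mobility on agarose gel electrophoresis, with compound present.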

[5] = tested on: Molluscum contagiosum virus; experiment: The relaxation activity of MCV topoisomerase was assayed at 170 electrophoresis; No Inhibition; type: functional, organism-based; procedure, shortened: as §1
[6] = tested on: Human immunodeficiency virus 1; experiment: The compound was tested in vitro for inhibition of PIC (preintegrated complexes) from HIV-1 infected cells; type: functional
Procedure, shortened: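 Preintegration complexes isolated from HIV-1-infected cells used as integration source; mixed with naked DNA target and incubated 37 °C for 1 h in presence of compound.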

SMILES | IC50 [1] | inhibition [2] | CC50 [3] | inhibition [4] | inhibition [5] | IC50 [6]
COc1ccc(-c2c3n(c4c(=O)oc5cc(OS(=O)(=O)O)c(OC)cc5c24)C(O)Cc2c-3cc(OC)c(OC)c2OC)cc1O (centres undefined) | 73 µM and 51 µM | inactive | 130 µM | – | – | –
COc1ccc(-c2c3c4cc(OC)c(O)cc4oc(=O)c3n3ccc4cc(O)c(OC)cc4c23)cc1O | 18 µM and 19 µM | – | 5 µM | inactive | – | –
COc1ccc(-c2c3n(c4c(=O)oc5cc(OS(=O)(=O)O)c(OC)cc5c24)CCc2cc(OC)c(OC)cc2-3)cc1O | 34 µM and 25 µM | inactive | 145 µM | – | – | –
COc1ccc(-c2c3n(c4c(=O)oc5cc(O)c(OC)cc5c24)CCc2c-3cc(OC)c(OC)c2OC)cc1O | 27 µM and 24 µM | – | 27 µM | inactive | – | –
COc1ccc(-c2c3c4cc(OC)c(O)cc4oc(=O)c3n3ccc4c(OC)c(OC)c(OC)cc4c23)cc1O | 19 µM and 14 µM | – | 28 µM | – | inactive | –
COc1ccc(-c2c3c4cc(OC)c(OS(=O)(=O)O)cc4oc(=O)c3n3ccc4cc(OC)c(OC)cc4c23)cc1O | 16 µM and 22 µM | – | 274 µM | – | inactive | 88 µM
